Drawing on ChEMBL document CHEMBL6134766, “Design, synthesis, and evaluation of benzhydrylpiperazine-based novel dual COX-2/5-LOX inhibitors with anti-inflammatory and anti-cancer activity” (RSC Med Chem, 2025), this text covers Activity for two molecules.

Data set [1] relates to Rattus norvegicus. As to the kind of experiment: Anti-inflammatory activity in carrageenan-induced paw edema Wistar rat model assessed as swelling thickness of paw at 20 mg/kg, po measured after 4 hrs by digital vernier caliper (reference value: 8.36 +/- 0.78 millimeter). Type of data set: functional.
Data set [2] concerns Rattus norvegicus. Put plainly: Anti-inflammatory activity in carrageenan-induced paw edema Wistar rat model assessed as swelling thickness of paw at 5 mg/kg, po measured after 1 hr by digital vernier caliper (reference value: 8.47 +/- 0.25 millimeter). The data set is classed as functional.
The subject of data set [3] is Rattus norvegicus. Put plainly: Anti-inflammatory activity in arachidonic acid-induced paw edema Wistar rat model assessed as protection against swelling thickness of paw at 10 mg/kg, po measured after 1 hr by digital vernier caliper (reference value: 0 %). Type of data set: functional.
Data set [4] relates to Rattus norvegicus. As to the kind of experiment: Anti-inflammatory activity in carrageenan-induced paw edema Wistar rat model assessed as swelling thickness of paw at 10 mg/kg, po measured after 6 hrs by digital vernier caliper (reference value: 8.33 +/- 0.42 millimeter). Type of data set: functional.
The nature of data set [5]: Toxicity in Wistar rat assessed as change in serum creatinine level at 20 mg/kg, po. Type of data set: organism-based. As to conditions: in vivo. In a few lines: (§1)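 Rats dosed orally in 0.3% Na CMC; retro-orbital blood clotted at room temperature, serum separated at 2000 rpm, 20 min, 4 °C; ALT, AST, creatinine and urea by commercial kits; n = 6 per group, mean ± SD; Tukey test after repeated-measures one-way ANOVA.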

A short description of data set [6]: Toxicity in fasting Wistar rat assessed as ulceration at 20 mg/kg, po via gavage treated for 3 days consecutively by H and E staining based analysis (reference value: 0 %). The data set is classed as organism-based. The note with it: in vivo, 72 h, time 3 day. In short, it runs like this: (§2)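 Fasted rats, n = 6/group, gavaged once daily for 3 days in 0.3% Na CMC (vehicle control 0.3% CMC); killed under anaesthesia 6 h after day-3 dose; stomachs saline-washed, mucosa examined with hand lens; ulcer score, index and % ulceration by reported scoring; some stomachs formalin-fixed, H&E stained.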

The test system of data set [7] is Rattus norvegicus. As to the kind of experiment: Anti-inflammatory activity in arachidonic acid-induced paw edema Wistar rat model assessed as swelling thickness of paw at 5 mg/kg, po measured after 1 hr by digital vernier caliper (reference value: 6.51 +/- 0.37 millimeter). Type of data set: functional.
Data set [8] has as its system Rattus norvegicus. As to the kind of experiment: Anti-inflammatory activity in carrageenan-induced paw edema Wistar rat model assessed as swelling thickness of paw at 20 mg/kg, po measured immediately by digital vernier caliper (reference value: 3.48 +/- 0.21 millimeter). The data set is classed as functional.
The test system of data set [9] is Rattus norvegicus. As to the kind of experiment: Anti-inflammatory activity in carrageenan-induced paw edema Wistar rat model assessed as swelling thickness of paw at 5 mg/kg, po measured after 6 hrs by digital vernier caliper (reference value: 8.33 +/- 0.42 millimeter). The data set is classed as functional.
A short description of data set [10]: Toxicity in fasting Wistar rat assessed as ulceration at 10 mg/kg, po via gavage treated for 3 days consecutively by H and E staining based analysis (reference value: 0 %). Type of data set: organism-based. The note with it: in vivo, 72 h, time 3 day. In a few lines: as §2
For data set [11], the system named is Rattus norvegicus. As to the kind of experiment: Anti-inflammatory activity in carrageenan-induced paw edema Wistar rat model assessed as swelling thickness of paw at 10 mg/kg, po measured after 4 hrs by digital vernier caliper (reference value: 8.36 +/- 0.78 millimeter). The data set is classed as functional.
In data set [12] the test system is Rattus norvegicus. Put plainly: Anti-inflammatory activity in carrageenan-induced paw edema Wistar rat model assessed as swelling thickness of paw at 20 mg/kg, po measured after 6 hrs by digital vernier caliper (reference value: 8.33 +/- 0.42 millimeter). Type of data set: functional.
Data set [13] in a line: Toxicity in fasting Wistar rat assessed as ulcer score at 5 mg/kg, po via gavage treated for 3 days consecutively by H and E staining based analysis (reference value: 0). The note with it: in vivo, 72 h, time 3 day. Type of data set: organism-based. In short, it runs like this:
as §2

A short description of data set [14]: Toxicity in Wistar rat assessed as change in serum AST level at 20 mg/kg, po. The data set is classed as organism-based. As to conditions: in vivo. In a few lines:
as §1

A short description of data set [15]: Acute toxicity in female Wistar rat assessed as detrimental effects up to 500 mg/kg, po measured for 14 days. The data set is classed as organism-based. The note with it: in vivo, 336 h, time 14 day. In a few lines:
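Followed OECD 423 guideline in healthy female Wistar rats weighing 200–250 g. Animals were housed at 25 ± 2 °C and 45–60% RH on a 12 h light/dark cycle, with free access to water and food.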

For data set [16], the system named is Rattus norvegicus. As to the kind of experiment: Anti-inflammatory activity in carrageenan-induced paw edema Wistar rat model assessed as decrease in TNF-alpha level in paw tissue at 5 to 20 mg/kg, po measured for 6 hrs by ELISA. The note with it: dose 5-20 mg/kg. Type of data set: functional, organism-based. In short, it runs like this: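 Paw tissue taken from carrageenan-edema rats dosed orally at 5, 10 or 20 mg kg−1. Tissue rinsed in PBS pH 7.4, minced, homogenized, filtered and centrifuged at 2000 rpm for 20 min at 4 °C. Supernatant assayed by ELISA for PGE2, IL-6, TNF-α and IL-10. Data as mean ± SD.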

Data set [17] deals with Rattus norvegicus. Put plainly: Cardio-protective activity in ISO-treated Wistar rat assessed as decrease in serum CK-MB level at 20 mg/kg, po. Type of data set: functional, organism-based. In a few lines:
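Rats (n = 6/group) given ISO 100 mg kg−1 s.c., then oral test compound in 0.3% CMC; vehicle controls. Retro-orbital blood, serum separated at 4000 rpm, 4 °C, 10 min; LDH and CK-MB by commercial kits; mean ± SD.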

The subject of data set [18] is Rattus norvegicus. As to the kind of experiment: Anti-inflammatory activity in arachidonic acid-induced paw edema Wistar rat model assessed as protection against swelling thickness of paw at 20 mg/kg, po measured after 1 hr by digital vernier caliper (reference value: 0 %). The data set is classed as functional.
Data set [19] in a line: Toxicity in fasting Wistar rat assessed as ulceration at 5 mg/kg, po via gavage treated for 3 days consecutively by H and E staining based analysis (reference value: 0 %). The data set is classed as organism-based. The note with it: in vivo, 72 h, time 3 day. In a few lines: as §2
Data set [20] has as its system Rattus norvegicus. As to the kind of experiment: Anti-inflammatory activity in carrageenan-induced paw edema Wistar rat model assessed as swelling thickness of paw at 5 mg/kg, po measured immediately by digital vernier caliper (reference value: 3.48 +/- 0.21 millimeter). Type of data set: functional.
In data set [21] the test system is Rattus norvegicus. Put plainly: Anti-inflammatory activity in carrageenan-induced paw edema Wistar rat model assessed as swelling thickness of paw at 5 mg/kg, po measured after 2 hrs by digital vernier caliper (reference value: 8.65 +/- 0.53 millimeter). Type of data set: functional.
For data set [22], the system named is Rattus norvegicus. As to the kind of experiment: Anti-inflammatory activity in Wistar rat assessed as reduction in ADP/collagen-induced platelet aggregation at 20 mg/kg, po. The data set is classed as functional, organism-based. In short, it runs like this:
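Platelet-rich plasma from treated rats (n = 6/group) adjusted to 4 × 10^8 platelets per ml in Tyrode's buffer. Absorbance read at 570 nm, then aggregation induced with ADP plus 5 μg ml−1 collagen. Plates incubated 5 min at 37 °C with shaking and absorbance re-read at 570 nm. Percent aggregation derived from the absorbance change.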

Active and inactive are the calls of the source. No cut-off for these calls is given here.

As to `O=[N+]([O-])c1ccc(-c2nnc(CN3CCN(C(c4ccccc4)c4ccc(Cl)cc4)CC3)o2)cc1` (centres undefined), the Activity was 4.32 mm with Rattus norvegicus [1]; 5.74 mm in the data set with Rattus norvegicus [2]; 62.33% in the data set on Rattus norvegicus [3]; 3.89 mm in the data set with Rattus norvegicus [4]; “Non-toxic” in data set [5]; 4.86% in data set [6]. Moreover, the Activity in the data set with Rattus norvegicus [7] came to 2.92 mm; with Rattus norvegicus [8] it was 3.65 mm; in the data set on Rattus norvegicus [9] it was 4.14 mm; in [10], 4.85%; in the data set with Rattus norvegicus [11], 3.88 mm; with Rattus norvegicus [12] it was 3.91 mm. For the same molecule, the Activity in data set [13] is given as 0.01; in [14], “Non-toxic”; in data set [15], “Non-toxic”; in the data set with Rattus norvegicus [18], 64.36%; in data set [19], 0.667%; with Rattus norvegicus [20], 3.59 mm. Also, the Activity with Rattus norvegicus [21] is 5.25 mm. The outcome in the data set on Rattus norvegicus [16], in the data set with Rattus norvegicus [17] and with Rattus norvegicus [22] was Active.

For `Clc1ccc(-c2nnc(CN3CCN(C(c4ccccc4)c4ccc(Cl)cc4)CC3)o2)cc1` (centres undefined), the Activity with Rattus norvegicus [1] was 3.22 mm; in the data set on Rattus norvegicus [2], 6.18 mm; in the data set on Rattus norvegicus [3] it was 69.22%; with Rattus norvegicus [4], 3.37 mm; in data set [5], “Non-toxic”; in data set [6] it was 1.25%. The Activity was determined as 2.86 mm in the data set on Rattus norvegicus [7]; 3.43 mm in the data set on Rattus norvegicus [8]; 4.14 mm with Rattus norvegicus [9]; 1.38% in data set [10]; 3.32 mm with Rattus norvegicus [11]; 3.41 mm with Rattus norvegicus [12]. In addition, the Activity in data set [13] is listed as 0; in [14], “Non-toxic”; in data set [15] it was “Non-toxic”; in the data set with Rattus norvegicus [18] it was 70.21%; in [19], 0%; with Rattus norvegicus [20] it was 3.51 mm. Besides, the Activity in the data set on Rattus norvegicus [21] was 5.63 mm. The outcome with Rattus norvegicus [16], in the data set on Rattus norvegicus [17] and with Rattus norvegicus [22] was Active.
